{
  "source": "ChEMBL document CHEMBL1157145",
  "about": "“Cytotoxic activity of proflavine diureas: synthesis, antitumor, evaluation and DNA binding properties of 1',1''-(acridin-3,6-diyl)-3',3''-dialkyldiureas” (Bioorg Med Chem, 2008)",
  "key": {"[1]": {"test_system": "HCT-116", "assay": "Cell cycle arrest in human HCT116 cells assessed as accumulation at G2/M phase at 27 uM after 48 hrs", "type": "functional", "summary_of_the_method": "(§1)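 Cells seeded at 8 · 10^5 per 60 mm dish, allowed to settle 24 h (37 °C, 5% CO2), then exposed to the drug for 24 or 48 h. Adherent plus floating cells (5 · 10^5) were fixed in cold 70% ethanol at −20 °C overnight, treated with RNase A (100 µg/mL) and stained with propidium iodide (20 µg/mL) in Vindelov's solution for 30 min at RT. Flow cytometry used 488 nm excitation, FL-2 at 585 ± 21 nm, and histograms were modelled for G0/G1, S and G2/M fractions.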"}, "[2]": {"test_system": "DNA", "assay": "Binding affinity to calf thymus DNA at 5.5 uM by absorption titration", "type": "nucleic-acid assay", "details": "Bos taurus", "summary_of_the_method": "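Compound (5.5 µM) in 0.01 M Tris, pH 7.4, 25 °C. UV–vis spectra recorded over ctDNA 0–35 µM bp in 5 µM steps, corrected for dilution. ctDNA concentration from A260, expressed in base pairs.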"}, "[3]": {"test_system": "DNA", "assay": "Binding affinity to calf thymus DNA at 4 uM by fluorescence spectrophotometric titration", "type": "nucleic-acid assay", "details": "Bos taurus", "summary_of_the_method": "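ctDNA sonicated in TE buffer, concentration taken from A260 and given in base pairs. Compound (4 µM) in 0.01 M Tris, pH 7.4, 25 °C titrated with ctDNA (0–55 µM bp) until spectra stopped changing. Excitation 424 nm, slit widths 10 nm; binding constant derived from the change in emission.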"}, "[4]": {"test_system": "DNA", "assay": "Binding affinity to calf thymus DNA at 50 uM by circular dichroism spectrophotometric titration", "type": "nucleic-acid assay", "details": "Bos taurus"}, "[5]": {"test_system": "HeLa", "assay": "Cytotoxicity against human HeLa cells after 48 hrs by MTT assay", "type": "functional, cell-based"}, "[6]": {"test_system": "HeLa", "assay": "Cytotoxicity against human HeLa cells after 72 hrs by MTT assay", "type": "functional, cell-based"}, "[7]": {"test_system": "HCT-116", "assay": "Cytotoxicity against human HCT116 cells after 48 hrs by MTT assay", "type": "functional, cell-based", "details": "HCT-116, 48 h"}, "[8]": {"test_system": "HCT-116", "assay": "Cytotoxicity against human HCT116 cells after 72 hrs by MTT assay", "type": "functional, cell-based", "details": "Homo sapiens, HCT-116, 72 h"}, "[9]": {"test_system": "HeLa", "assay": "Antiproliferative activity against human HeLa cells assessed as increase of floating cells in total cell population at 64 uM after 24 hrs", "type": "functional", "summary_of_the_method": "(§2)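 Cells seeded (8 · 10^5 per 60 mm dish), allowed to settle 24 h at 37 °C, 5% CO2, then treated with a single concentration for 24 or 48 h. Adherent and floating cells counted by Coulter counter. Total cell number given as % of untreated control; floating cells as % of total cell number.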"}, "[10]": {"test_system": "HeLa", "assay": "Antiproliferative activity against human HeLa cells assessed as decrease in total cell population at 64 uM after 24 hrs", "type": "functional", "design": "scale not given: the % may be the effect or the level left", "summary_of_the_method": "as §2"}, "[11]": {"test_system": "HeLa", "assay": "Antiproliferative activity against human HeLa cells assessed as increase of floating cells in total cell population at 64 uM after 48 hrs", "type": "functional", "summary_of_the_method": "as §2"}, "[12]": {"test_system": "HeLa", "assay": "Antiproliferative activity against human HeLa cells assessed as decrease in total cell population at 64 uM after 48 hrs", "type": "functional", "design": "scale not given: the % may be the effect or the level left", "summary_of_the_method": "as §2"}, "[13]": {"test_system": "HCT-116", "assay": "Antiproliferative activity against human HCT116 cells assessed as increase of floating cells in total cell population at 27 uM after 24 hrs", "type": "functional", "summary_of_the_method": "as §2"}, "[14]": {"test_system": "HCT-116", "assay": "Antiproliferative activity against human HCT116 cells assessed as decrease in total cell population at 27 uM after 24 hrs", "type": "functional", "design": "scale not given: the % may be the effect or the level left", "summary_of_the_method": "as §2"}, "[15]": {"test_system": "HCT-116", "assay": "Antiproliferative activity against human HCT116 cells assessed as increase of floating cells in total cell population at 27 uM after 48 hrs", "type": "functional", "summary_of_the_method": "as §2"}, "[16]": {"test_system": "HCT-116", "assay": "Antiproliferative activity against human HCT116 cells assessed as decrease in total cell population at 27 uM after 48 hrs", "type": "functional", "design": "scale not given: the % may be the effect or the level left", "summary_of_the_method": "as §2"}, "[17]": {"test_system": "HeLa", "assay": "Induction of apoptosis in human HeLa cells at 64 uM after 24 hrs", "type": "functional", "summary_of_the_method": "(§3)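 After 24 or 48 h of drug exposure, all cells were collected, combining trypsinised adherent cells with floating cells from the medium. Cells (1 × 10^6) were fixed in cold 70% ethanol overnight at −20 °C and stained with DAPI (10 µg/mL) for 30 min in the dark at RT. Under fluorescence microscopy, 300 cells per sample were scored, with condensed or fragmented nuclei counted as apoptotic.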"}, "[18]": {"test_system": "HeLa", "assay": "Induction of apoptosis in human HeLa cells at 64 uM after 48 hrs", "type": "functional", "summary_of_the_method": "as §3"}, "[19]": {"test_system": "HCT-116", "assay": "Induction of apoptosis in human HCT116 cells at 27 uM after 24 hrs", "type": "functional", "summary_of_the_method": "as §3"}, "[20]": {"test_system": "HCT-116", "assay": "Induction of apoptosis in human HCT116 cells at 27 uM after 48 hrs", "type": "functional", "summary_of_the_method": "as §3"}, "[21]": {"test_system": "HeLa", "assay": "Cell cycle arrest in human HeLa cells assessed as accumulation at G0/G1 phase at 64 uM after 24 hrs", "type": "functional", "summary_of_the_method": "as §1"}, "[22]": {"test_system": "HeLa", "assay": "Cell cycle arrest in human HeLa cells assessed as accumulation at G0/G1 phase at 64 uM after 48 hrs", "type": "functional", "summary_of_the_method": "as §1"}, "[23]": {"test_system": "HCT-116", "assay": "Cell cycle arrest in human HCT116 cells assessed as accumulation at G0/G1 phase at 27 uM after 24 hrs", "type": "functional", "summary_of_the_method": "(§4)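 Adherent plus floating cells (5 · 10^5) collected 24 or 48 h after treatment, fixed in cold 70% ethanol at −20 °C overnight, washed in PBS. RNase A (100 µg/mL) and propidium iodide (20 µg/mL) in Vindelov's solution, 30 min at RT. Flow cytometry with 488 nm excitation, emission 585 ± 21 nm; % cells per cycle phase from DNA content histograms.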"}, "[24]": {"test_system": "HCT-116", "assay": "Cell cycle arrest in human HCT116 cells assessed as accumulation at G0/G1 phase at 27 uM after 48 hrs", "type": "functional", "summary_of_the_method": "as §4"}, "[25]": {"test_system": "HeLa", "assay": "Cell cycle arrest in human HeLa cells assessed as accumulation at S phase at 64 uM after 24 hrs", "type": "functional", "summary_of_the_method": "as §1"}, "[26]": {"test_system": "HeLa", "assay": "Cell cycle arrest in human HeLa cells assessed as accumulation at S phase at 64 uM after 48 hrs", "type": "functional", "summary_of_the_method": "as §1"}, "[27]": {"test_system": "HCT-116", "assay": "Cell cycle arrest in human HCT116 cells assessed as accumulation at S phase at 27 uM after 24 hrs", "type": "functional", "summary_of_the_method": "as §1"}, "[28]": {"test_system": "HCT-116", "assay": "Cell cycle arrest in human HCT116 cells assessed as accumulation at S phase at 27 uM after 48 hrs", "type": "functional", "summary_of_the_method": "as §1"}, "[29]": {"test_system": "HeLa", "assay": "Cell cycle arrest in human HeLa cells assessed as accumulation at G2/M phase at 64 uM after 24 hrs", "type": "functional", "summary_of_the_method": "as §1"}, "[30]": {"test_system": "HeLa", "assay": "Cell cycle arrest in human HeLa cells assessed as accumulation at G2/M phase at 64 uM after 48 hrs", "type": "functional", "summary_of_the_method": "as §1"}, "[31]": {"test_system": "HCT-116", "assay": "Cell cycle arrest in human HCT116 cells assessed as accumulation at G2/M phase at 27 uM after 24 hrs", "type": "functional", "summary_of_the_method": "as §1"}},
  "note": "Active and inactive are the calls of the source. The calls are words filed in the database; no cut-off is given here.",
  "data": [
    {"smiles": "CCNC(=O)Nc1ccc2cc3ccc(NC(=O)NCC)cc3nc2c1.Cl", "values": [
      {"measurement": "Activity", "setting": "[1]", "result": 14.85, "unit": "%"},
      {"measurement": "Activity", "setting": "[2]", "result": "Active"},
      {"measurement": "K", "setting": "[3]", "result": 4.2, "unit": "×10⁵ /M"},
      {"measurement": "Activity", "setting": "[4]", "result": "Active"},
      {"measurement": "IC50", "setting": "[5]", "result": 63.9, "unit": "µM"},
      {"measurement": "IC50", "setting": "[6]", "result": 60, "unit": "µM"},
      {"measurement": "IC50", "setting": "[7]", "result": 27.6, "unit": "µM"},
      {"measurement": "IC50", "setting": "[8]", "result": 34.7, "unit": "µM"},
      {"measurement": "Activity", "setting": "[9]", "result": 3.58, "unit": "%"},
      {"measurement": "Activity", "setting": "[10]", "result": 95.15, "unit": "%"},
      {"measurement": "Activity", "setting": "[11]", "result": 4.63, "unit": "%"},
      {"measurement": "Activity", "setting": "[12]", "result": 93.61, "unit": "%"},
      {"measurement": "Activity", "setting": "[13]", "result": 6.2, "unit": "%"},
      {"measurement": "Activity", "setting": "[14]", "result": 79.4, "unit": "%"},
      {"measurement": "Activity", "setting": "[15]", "result": 5.68, "unit": "%"},
      {"measurement": "Activity", "setting": "[16]", "result": 75.37, "unit": "%"},
      {"measurement": "Activity", "setting": "[17]", "result": 1.33, "unit": "%"},
      {"measurement": "Activity", "setting": "[18]", "result": 0.89, "unit": "%"},
      {"measurement": "Activity", "setting": "[19]", "result": 3.22, "unit": "%"},
      {"measurement": "Activity", "setting": "[20]", "result": 3.44, "unit": "%"},
      {"measurement": "Activity", "setting": "[21]", "result": 63.51, "unit": "%"},
      {"measurement": "Activity", "setting": "[22]", "result": 71.26, "unit": "%"},
      {"measurement": "Activity", "setting": "[23]", "result": 47.44, "unit": "%"},
      {"measurement": "Activity", "setting": "[24]", "result": 53.7, "unit": "%"},
      {"measurement": "Activity", "setting": "[25]", "result": 23.73, "unit": "%"},
      {"measurement": "Activity", "setting": "[26]", "result": 19.5, "unit": "%"},
      {"measurement": "Activity", "setting": "[27]", "result": 34.06, "unit": "%"},
      {"measurement": "Activity", "setting": "[28]", "result": 31.45, "unit": "%"},
      {"measurement": "Activity", "setting": "[29]", "result": 12.75, "unit": "%"},
      {"measurement": "Activity", "setting": "[30]", "result": 9.23, "unit": "%"},
      {"measurement": "Activity", "setting": "[31]", "result": 18.5, "unit": "%"}
    ]},
    {"smiles": "Nc1ccc2cc3ccc(N)cc3nc2c1", "values": [
      {"measurement": "K", "setting": "[3]", "result": 7.95, "unit": "×10⁵ /M"}
    ]}
  ]
}
